Assay results taken from ChEMBL document CHEMBL1122517, “2-Phenylindoles. Relationship between structure, estrogen receptor affinity, and mammary tumor inhibiting activity in the rat” (1984).
Values belong to the compound of their own block, whether it stands above or below them.

Key:
[1] = biological target: Estrogen receptor (Bos taurus) (UniProt Q9XSB5+P49884); assay: Relative binding affinity for the calf uterine estrogen receptor measured as the ratio of molar concentration of 17-beta-estradiol (E2) and inhibitor required to decrease the amount of bound [3H]E2 by 50%; type: protein assay
Procedure, shortened: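 Competitive binding in calf uterine cytosol with 5×10^-9 M [3H]estradiol, 18 h at 4 °C, Tris/EDTA buffer (0.01 M, pH 7.5). Unbound ligand was removed with dextran-coated charcoal (90 min, 4 °C) and supernatant radioactivity counted. Six competitor concentrations gave 10–90% bound. From semilog plots, RBA = ratio of molar concentrations of estradiol to compound giving 50% decrease in binding, ×100.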

[2] = biological target: T1, Estrogen receptor (Mus musculus) (UniProt O08537+P19785); assay: Anti-uterotrophic activity in mice as uterus dry weight (mg)/body weight (g) *100 at 125 ug dose; type: functional, tissue-based
T1 sequence (O08537 whole entry, looked up): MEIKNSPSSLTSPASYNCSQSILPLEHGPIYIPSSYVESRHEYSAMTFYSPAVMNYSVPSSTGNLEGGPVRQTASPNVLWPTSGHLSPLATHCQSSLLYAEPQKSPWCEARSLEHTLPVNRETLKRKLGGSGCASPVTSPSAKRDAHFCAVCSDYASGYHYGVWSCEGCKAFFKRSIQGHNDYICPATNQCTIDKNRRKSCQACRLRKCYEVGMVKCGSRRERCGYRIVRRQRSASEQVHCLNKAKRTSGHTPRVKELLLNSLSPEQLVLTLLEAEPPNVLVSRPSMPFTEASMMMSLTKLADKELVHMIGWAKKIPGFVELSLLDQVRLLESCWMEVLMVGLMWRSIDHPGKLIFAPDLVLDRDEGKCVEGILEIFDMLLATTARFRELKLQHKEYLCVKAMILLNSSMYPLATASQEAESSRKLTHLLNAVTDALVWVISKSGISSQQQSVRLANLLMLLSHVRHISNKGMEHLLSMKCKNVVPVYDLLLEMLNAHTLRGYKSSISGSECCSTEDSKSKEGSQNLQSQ
T1 sequence (P19785 whole entry, looked up): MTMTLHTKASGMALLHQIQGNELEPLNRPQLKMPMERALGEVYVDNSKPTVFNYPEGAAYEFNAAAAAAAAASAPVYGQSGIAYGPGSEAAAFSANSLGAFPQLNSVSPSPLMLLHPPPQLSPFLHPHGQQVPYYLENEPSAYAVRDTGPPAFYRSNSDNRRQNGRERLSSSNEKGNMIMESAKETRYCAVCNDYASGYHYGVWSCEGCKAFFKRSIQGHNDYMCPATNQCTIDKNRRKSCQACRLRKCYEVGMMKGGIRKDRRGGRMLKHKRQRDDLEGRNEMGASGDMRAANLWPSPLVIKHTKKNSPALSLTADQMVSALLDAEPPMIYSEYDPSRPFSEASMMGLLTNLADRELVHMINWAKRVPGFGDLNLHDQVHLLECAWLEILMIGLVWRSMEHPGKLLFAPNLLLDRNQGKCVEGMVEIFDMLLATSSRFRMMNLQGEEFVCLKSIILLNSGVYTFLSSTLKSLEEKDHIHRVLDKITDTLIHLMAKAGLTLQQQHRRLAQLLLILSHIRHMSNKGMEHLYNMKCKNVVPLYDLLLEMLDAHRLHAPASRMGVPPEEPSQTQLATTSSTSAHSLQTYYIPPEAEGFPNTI
Procedure, shortened: (§1)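 Immature female NMRI mice, 19 days old, groups of 10, given sc injections on 3 consecutive days. Each injection held 0.4 μg estrone plus the indole dose per animal, in olive oil (50 μL). Killed 24 h after the last injection. Uteri were fixed in Bouin solution, washed, and dried 24 h at 100 °C. Read-out was uterine dry weight (mg)/body weight (g) × 100, mean ± SD.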

[3] = biological target: T1, Estrogen receptor (Mus musculus); assay: Anti-uterotrophic activity in mice as uterus dry weight (mg)/body weight (g) *100 at 1 ug dose; type: functional, tissue-based; procedure, shortened: as §1
[4] = biological target: T1, Estrogen receptor (Mus musculus); assay: Anti-uterotrophic activity in mice as uterus dry weight (mg)/body weight (g) *100 at 25 ug dose; type: functional, tissue-based; procedure, shortened: as §1
[5] = biological target: T1, Estrogen receptor (Mus musculus); assay: Anti-uterotrophic activity in mice as uterus dry weight (mg)/body weight (g) *100 at 5 ug dose; type: functional, tissue-based; procedure, shortened: as §1
[6] = biological target: T1, Estrogen receptor (Mus musculus); assay: Uterotrophic activity in mice as uterus dry weight (mg)/body weight (g) *100 at 0.2 ug dose; type: functional, tissue-based
Procedure, shortened: (§2)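 Immature 19-day-old female NMRI mice, groups of 10. Compound dose per animal in olive oil (50 µL) sc on 3 consecutive days. Mice were killed 24 h after the last injection. Uteri were Bouin-fixed 20 h, cleaned, washed with alcoholic LiCl, and dried at 100 °C for 24 h. Effect = uterine dry weight (mg)/body weight (g) ×100; mean ± SD.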

[7] = biological target: T1, Estrogen receptor (Mus musculus); assay: Uterotrophic activity in mice as uterus dry weight (mg)/body weight (g) *100 at 1 ug dose; type: functional, tissue-based; procedure, shortened: as §2
[8] = biological target: T1, Estrogen receptor (Mus musculus); assay: Uterotrophic activity in mice as uterus dry weight (mg)/body weight (g) *100 at 25 ug dose; type: functional, tissue-based; procedure, shortened: as §2
[9] = biological target: T1, Estrogen receptor (Mus musculus); assay: Uterotrophic activity in mice as uterus dry weight (mg)/body weight (g) *100 at 5 ug dose; type: functional, tissue-based; procedure, shortened: as §2
[10] = organism: Rattus norvegicus; assay: Change in DMBA-induced mammary carcinoma tumor area in rats at 1.8 mg dose; 47-510; type: functional
Procedure, shortened: (§3)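 Female Sprague-Dawley rats got one 20 mg DMBA dose by gavage at 50 days old and were palpated twice weekly from day 30. Rats were randomized once tumor area exceeded 140 mm². Dose (per kg) was given sc in olive oil, once daily Monday to Thursday and doubled on Friday. Tumor area was taken from caliper measurements of two perpendicular axes, twice weekly. Change per animal is given as median % and range.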

[11] = organism: Rattus norvegicus; assay: Change in body weight of DMBA-induced mammary carcinoma tumor bearing rats at 1.8 mg dose; type: functional
Procedure, shortened: (§4)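 DMBA-induced tumor-bearing Sprague-Dawley rats (20 mg DMBA by gavage at 50 days old), randomized when tumor area exceeded 140 mm². Dose per kg was given sc in olive oil, single dose daily Monday to Thursday, double dose Friday. Body weight was measured twice weekly. Read-out was % change in body weight.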

[12] = organism: Rattus norvegicus; assay: (§5) Change in DMBA-induced mammary carcinoma tumor area in rats at 1.8 mg dose; type: functional; procedure, shortened: as §3
[13] = biological target: T1, Estrogen receptor (Mus musculus); assay: Percentage inhibition of uterotrophic activity at 125 ug dose; type: functional
Procedure, shortened: (§6)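 Antiuterotrophic test in immature 19-day-old female NMRI mice (n=10), dosed sc on 3 consecutive days with 0.4 µg estrone per animal per day plus compound in olive oil. Uterine dry weight/body weight ×100 was read 24 h after the last dose. Inhibition % = 100 − [(E_S,T − E_V)/(E_S − E_V)]×100.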

[14] = biological target: T1, Estrogen receptor (Mus musculus); assay: Percentage inhibition of uterotrophic activity at 5 ug dose; type: functional; procedure, shortened: as §6
[15] = organism: Rattus norvegicus; assay: Percent unchanged DMBA-induced mammary carcinoma tumors in rats at 1.8 mg dose; type: functional
Procedure, shortened: (§7)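 Female Sprague-Dawley rats, 50 days old, given a single 20 mg DMBA dose in 1 mL olive oil by gavage. Rats were palpated twice weekly from day 30, and those without tumors by day 70 were discarded. Rats were randomized once tumor area exceeded 140 mm². Drug dose was per kg in olive oil (1 mL/kg) sc, single dose Mon–Thu and double dose Fri. Tumor area (caliper, two perpendicular axes) and body weight were measured twice weekly.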

[16] = organism: Rattus norvegicus; assay: Number of DMBA-induced mammary carcinoma tumors in rats at 1.8 mg dose; type: functional
Procedure, shortened: (§8)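 DMBA-induced tumors in Sprague-Dawley rats, entered when tumor area exceeded 140 mm². Dose per kg was given sc in olive oil, daily Monday to Thursday with a double dose Friday. Tumors were measured by calipers twice weekly. Tumor number was counted at the start of the test. Complete remission meant the tumor was no longer palpable. Partial remission meant reduction to ≤50% of initial size. New tumor appearance was recorded.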

[17] = organism: Rattus norvegicus; assay: Formation of new DMBA-induced mammary carcinoma tumors in rats at 1.8 mg dose; type: functional; procedure, shortened: as §8
[18] = organism: Rattus norvegicus; assay: as §5; type: functional; procedure, shortened: as §3; remark: listed apart in the source
[19] = organism: Rattus norvegicus; assay: Percent progressive DMBA-induced mammary carcinoma tumors in rats at 1.8 mg dose; type: functional; procedure, shortened: as §7
[20] = organism: Rattus norvegicus; assay: Partial remission (%) of DMBA-induced mammary carcinoma tumors in rats at 1.8 mg dose; type: functional; procedure, shortened: as §8
[21] = biological target: T1, Estrogen receptor (Mus musculus); assay: Percentage inhibition of uterotrophic activity at 25 ug dose; type: functional; procedure, shortened: as §6
[22] = biological target: T1, Estrogen receptor (Mus musculus); assay: Percentage inhibition of uterotrophic activity at 1 ug dose; type: functional; procedure, shortened: as §6
[23] = biological target: T1, Estrogen receptor (Mus musculus); assay: Uterotrophic activity in mice as uterus dry weight (mg)/body weight (g) *100 at 125 ug dose; type: functional, tissue-based; procedure, shortened: as §2
[24] = organism: Rattus norvegicus; assay: Change in DMBA-induced mammary carcinoma tumor area in rats at 2 mg dose; type: functional; procedure, shortened: as §3
[25] = organism: Rattus norvegicus; assay: Change in DMBA-induced mammary carcinoma tumor area in rats at 2 mg dose; -100-231; type: functional; procedure, shortened: as §3
[26] = organism: Rattus norvegicus; assay: Change in body weight of DMBA-induced mammary carcinoma tumor bearing rats at 2 mg dose; type: functional; procedure, shortened: as §4
[27] = organism: Rattus norvegicus; assay: Complete remission (%) of DMBA-induced mammary carcinoma tumors in rats at 2 mg dose; type: functional; procedure, shortened: as §8
[28] = organism: Rattus norvegicus; assay: Partial remission (%) of DMBA-induced mammary carcinoma tumors in rats; type: functional; procedure, shortened: as §8
[29] = organism: Rattus norvegicus; assay: Percent unchanged DMBA-induced mammary carcinoma tumors in rats at 2 mg dose; type: functional; procedure, shortened: as §7
[30] = organism: Rattus norvegicus; assay: Number of DMBA-induced mammary carcinoma tumors in rats at 2 mg dose; type: functional; procedure, shortened: as §8
[31] = organism: Rattus norvegicus; assay: Formation of new DMBA-induced mammary carcinoma tumors in rats at 2 mg dose; type: functional; procedure, shortened: as §8
[32] = organism: Rattus norvegicus; assay: Percent progressive DMBA-induced mammary carcinoma tumors in rats at 2 mg dose; type: functional; procedure, shortened: as §7

Structure (SMILES): CCCn1c(-c2ccc(OC(C)=O)cc2)c(C)c2cc(OC(C)=O)ccc21
Anti-uterotrophic effect [2]: 29.3 | Anti-uterotrophic effect [3]: 45.2 | Anti-uterotrophic effect [4]: 29.8 | Anti-uterotrophic effect [5]: 40.3 | Uterotrophic effect [6]: 16.7 | Uterotrophic effect [7]: 21.7 | Uterotrophic effect [8]: 28.5 | Uterotrophic effect [9]: 23 | Change of tumor area [10]: 47% | Change of body weight [11]: 2% | Change of tumor area [12]: 198% | inhibition [13]: 67% | inhibition [14]: 37% | Static tumors [15]: 30% | No. of tumors [16]: 34 | New tumors [17]: 27 | Change of tumor area [18]: 198% | Progressed tumors [19]: 55% | Partial remission [20]: 8% | inhibition [21]: 66% | inhibition [22]: 24%

Structure (SMILES): Cc1c(-c2ccc(O)cc2)n(C)c2cc(O)ccc12
RBA [1]: 10

Structure (SMILES): CCc1c(-c2ccc(OC(C)=O)cc2)n(CC)c2cc(OC(C)=O)ccc12
Uterotrophic effect [6]: 25.5 | Uterotrophic effect [23]: 44.7 | Uterotrophic effect [7]: 36.2 | Uterotrophic effect [8]: 46.4 | Uterotrophic effect [9]: 45.6 | Change of tumor area [24]: -95% | Change of tumor area [25]: -100% | Change of body weight [26]: -13% | Complete remission [27]: 74% | Partial remission [28]: 13% | Static tumors [29]: 5% | No. of tumors [30]: 36 | New tumors [31]: 3 | Progressed tumors [32]: 8%

Structure (SMILES): CCCc1c(-c2ccc(O)cc2)n(CCC)c2ccc(O)cc12
RBA [1]: 1.7

Structure (SMILES): CCn1c(-c2cccc(O)c2)cc2ccc(O)cc21
RBA [1]: 1.7

Structure (SMILES): CCCn1c(-c2ccc(O)cc2)cc2ccc(O)cc21
RBA [1]: 8.5

Structure (SMILES): CCn1c(-c2cccc(O)c2)c(C)c2cc(O)ccc21
RBA [1]: 2.2

Structure (SMILES): CCn1c(-c2cccc(OC(C)=O)c2)c(C)c2ccc(OC(C)=O)cc21
Anti-uterotrophic effect [2]: 37.4 | Anti-uterotrophic effect [3]: 46.9 | Anti-uterotrophic effect [4]: 40.6 | Anti-uterotrophic effect [5]: 41.7 | Uterotrophic effect [23]: 39.1 | Uterotrophic effect [7]: 15.2 | Uterotrophic effect [8]: 30.2 | Uterotrophic effect [9]: 17.2 | inhibition [13]: 26% | inhibition [14]: 11% | inhibition [21]: 15%

Structure (SMILES): CCn1c(-c2ccc(O)cc2)c(C)c2cccc(O)c21
RBA [1]: 0.02

Structure (SMILES): Cc1c(-c2ccc(O)cc2)n(C)c2ccc(O)cc12
RBA [1]: 4.6

The next lines start with the values.

RBA [1]: 7.4
Structure (SMILES): CCCn1c(-c2cccc(O)c2)c(C)c2cc(O)ccc21

RBA [1]: 0.13
Structure (SMILES): CCc1c(-c2ccc(O)cc2)[nH]c2cc(O)ccc12

RBA [1]: 0.06
Structure (SMILES): Cc1c(-c2ccc(O)cc2)[nH]c2cc(O)ccc12

RBA [1]: 16
Structure (SMILES): CCCn1c(-c2ccc(O)cc2)c(C)c2cc(O)ccc21

RBA [1]: 3.5
Structure (SMILES): CCCn1c(-c2cccc(O)c2)c(C)c2ccc(O)cc21

RBA [1]: 0.01
Structure (SMILES): Oc1ccc(-c2cc3cc(O)ccc3[nH]2)cc1

RBA [1]: 13
Structure (SMILES): CCCn1c(-c2ccc(O)cc2)c(C)c2ccc(O)cc21

RBA [1]: 1.7
Structure (SMILES): CCn1c(-c2cccc(O)c2)cc2cc(O)ccc21

RBA [1]: 21
Structure (SMILES): CCc1c(-c2ccc(O)cc2)n(CC)c2cc(O)ccc12

RBA [1]: 0.8
Structure (SMILES): Cn1c(-c2ccc(O)cc2)cc2cc(O)ccc21

RBA [1]: 5.8
Structure (SMILES): CCn1c(-c2ccc(O)cc2)cc2cc(O)ccc21
